A selection: hits, their analogues and other compounds. The true share with any hit is near 2.2%.
GSTO1 inh: blocks human GSTO1 in RBBP9 counter-screen; inhibition, % at 5.96 µM; P78417; recombinant GSTO1, activity-based probe fluorescence polarization; actives 1.1% (n = 300,000);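 active means inhibition above the campaign mean inhibition plus 3 SD, cut at about 35% in these data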;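 further: 0% = GSTO1-1 with DMSO and 100% = wells lacking GSTO1-1 enzyme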
PAD4 inh: blocks human protein arginine deiminase 4. recombinant PAD4, RCA probe fluorescence polarization. inhibition, % at 6.36 µM. actives 0.41% (n = 330,000);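 active means percent inhibition above a cutoff equal to the mean of all tested compounds plus 3 SD, cut at about 15% in these data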;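 further: 0% = PAD4 with RCA probe and DMSO and 100% = probe without PAD4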
Target sequence (Q9UM07 whole entry, looked up): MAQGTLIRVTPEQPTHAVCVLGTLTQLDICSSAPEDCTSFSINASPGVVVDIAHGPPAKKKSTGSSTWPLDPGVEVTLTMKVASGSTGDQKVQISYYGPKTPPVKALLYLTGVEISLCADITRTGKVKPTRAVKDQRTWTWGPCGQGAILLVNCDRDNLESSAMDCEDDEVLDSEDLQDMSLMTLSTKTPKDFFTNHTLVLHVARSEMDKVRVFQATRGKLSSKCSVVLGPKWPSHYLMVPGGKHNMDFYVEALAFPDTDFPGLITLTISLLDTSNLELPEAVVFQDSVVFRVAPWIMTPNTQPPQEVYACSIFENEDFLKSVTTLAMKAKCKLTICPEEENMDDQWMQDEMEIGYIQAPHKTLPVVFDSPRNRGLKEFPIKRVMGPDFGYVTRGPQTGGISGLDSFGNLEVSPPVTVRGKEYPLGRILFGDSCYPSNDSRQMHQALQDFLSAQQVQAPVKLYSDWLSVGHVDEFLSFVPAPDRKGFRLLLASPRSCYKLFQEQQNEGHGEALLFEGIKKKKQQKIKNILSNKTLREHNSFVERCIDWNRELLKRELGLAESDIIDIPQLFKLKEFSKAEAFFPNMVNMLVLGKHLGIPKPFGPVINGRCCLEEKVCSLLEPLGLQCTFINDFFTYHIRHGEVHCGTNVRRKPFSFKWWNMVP
Rin1 Abl inh: blocks binding of human Rin1 to Abl; P00519+Q13671; TR-FRET Rin1/Abl binding, biochemical; inhibition, % at 7.35 µM; actives 0.4% (n = 360,000); in the data active means inhibition above about 5%, passing the limit was not always enough
UBC13 inh: human UBC13 polyubiquitination inhibition. P61088. UBC13 polyubiquitin chain formation, TR-FRET. inhibition, % at 20 µM. actives 0.47% (n = 330,000). AID 485273; in the data active means inhibition above about 45%, passing the limit was not always enough
Apaf-1 inh: human Apaf-1 inhibition | AID 489030 | actives 0.71% (n = 330,000) | O14727 | reconstituted apoptosome caspase-3 activity, DEVD-Rh110 fluorescence | inhibition, % at 20 µM; active means inhibition of at least 40% at 20 µM;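 further: plate controls were DMSO wells for no effect and DEVD-CHO caspase inhibitor wells for full effect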
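Material: cell-free apoptosome with Apaf-1, procaspase-3 and caspase-9; Buffer or medium: Hepes pH 7.5 with detergent and BSA; Reagent: cytochrome c trigger plus (Z-DEVD)2-Rh110 caspase-3 substrate; Times: compound with Apaf-1, dATP, procaspase-3 30 min, then 50 min reaction, room temperature; Technique: Rh110 fluorescence intensity.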
SUMO HTRF inh: inhibitors of human SUMOylation (UBC9); P63279; HTRF SUMOylation assay, SAE1/SAE2 + UBC9, in vitro; inhibition, % at 35 µM; actives 0.36% (n = 290,000); AID 2006; in the data active means inhibition above about 50%, passing the limit was not always enough
PAD4 FP conf: confirmation of human PAD4 inhibitors; actives 28% (n = 1,200); AID 488796; inhibition, % at 6.36 µM; shares compounds with PAD4 inh; recombinant PAD4, RCA probe fluorescence polarization;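 active means mean inhibition across replicates above the hit cutoff set by the earlier primary screen, cut at about 15% in these data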;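 further: inhibitors block active-site labeling by the probe so polarization falls; 0% = PAD4 with probe and DMSO and 100% = probe without PAD4 enzyme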
Active calls of the source: *; . = no result shown.

SMILES | GSTO1 inh | PAD4 inh | Rin1 Abl inh | UBC13 inh | Apaf-1 inh | SUMO HTRF inh | PAD4 FP conf
Cc1cnc(CNC(=O)C2CCC(=O)N(Cc3ccc(Cl)cc3)C2)[nH]1 (configuration not stated) | -4 | -2 | 0 | -3 | -15 | 4 | .
CCC(=O)N(Cc1cc(=O)[nH]c2ccccc12)c1ccccc1 | -5 | 21* | -5 | 15 | -12 | 11 | 22*
O=S(=O)(CCSc1nc2ccccc2o1)c1nc2ccccc2s1 | -4 | 17* | -2 | -6 | 9 | 1 | 16*
Cc1c(N2C(=O)/C(=C/c3ccc(N(C)C)cc3)N(C)C2=S)c(=O)n(-c2ccccc2)n1C | . | . | -14 | . | . | . | .
CN(C)S(=O)(=O)c1cccc(NC(=O)CCCc2nc3ccccc3c(=O)[nH]2)c1 | -2 | 29* | 1 | -11 | 1 | . | 7
O=C(COC(=O)Cc1c[nH]c2ccccc12)Nc1ccc(Cl)cc1 | . | . | -4 | . | . | . | .
COc1ccc(C=Nc2cccnc2N)cc1 | 9 | 34* | 0 | -12 | 8 | 16 | 4
Cc1oc2cc(O)ccc2c(=O)c1-c1ccccc1 | 5 | 0 | 1 | 16 | -10 | 27 | .
NNc1nc(C(F)(F)F)nc2ccccc12 | -13 | -3 | -1 | -11 | -4 | 7 | .
Cc1ccc(-c2ccccc2NC(=O)CS(=O)CC(=O)Nc2ccc(C)c(Cl)c2)o1 (configuration not stated) | 28 | 113* | -5 | 28 | 14 | -9 | 2
Cc1cc(NC(=O)c2cc(C(C)C)on2)no1 | 16 | 0 | 2 | 4 | -8 | -16 | .
COc1ccc(Nc2nccc3c2ncn3C)cc1 | 3 | -1 | 2 | 5 | -6 | . | .
CCCCCC(=O)N(Cc1ccccc1)c1c(N)n(CCOC)c(=O)[nH]c1=O | -2 | 38* | -2 | -3 | -10 | 15 | 4
CC(=O)c1cccc(NC(=O)CSC(=O)c2ccccc2)c1 | 3 | 15* | -1 | 9 | -6 | -14 | 18*
CCC(=O)Nc1ccc(C(=O)CN2C(=O)NC3(CCCCCC3)C2=O)cc1 | . | 30* | 0 | 3 | -9 | . | -3
O=C(c1cccnc1)N1CCC2CC1c1c(Cl)cccc12 (configuration not stated) | . | . | 3 | . | . | . | .
Cc1cc(C)nc(SCC(=O)NC2=NN=C(c3ccc(Br)cc3)CS2)n1 | -9 | 38* | -2 | -2 | 3 | -84 | 21*
O=C(O)CCCC(=O)OCc1c(-c2ccccc2)ncc2ccccc12 | . | 1 | 4 | 0 | -5 | . | .
O=C(/C=C/c1ccc(Br)cc1)NC(=O)c1ccccc1O | -4 | -1 | -1 | -2 | 17 | 17 | .
NC(=O)N/N=C/c1ccc(N2CCOCC2)s1 | 3 | 2 | 1 | -18 | 18 | 6 | .
O=C(NCCCO)c1nnc(Cc2c(F)cccc2Cl)o1 | 2 | 50* | 2 | 4 | -14 | -2 | 6
CCn1c(CSc2nnc3ccccn23)nc2cc(C(=O)O)ccc21 | 29 | 47* | 4 | 1 | 4 | 18 | 77*
CC(=O)Nc1ccc(Nc2nc(Cl)nc(Nc3ccc(NC(C)=O)cc3)n2)cc1 | 5 | 19* | 3 | -16 | -7 | 8 | 1
Nn1c(SCC(=O)Nc2nc3ccccc3s2)nncc1=O | 17 | 22* | 1 | 7 | -10 | -18 | 39*
CC(NC(=O)c1c(O)c2ccccc2[nH]c1=O)c1ccccc1 (configuration not stated) | 3 | 16* | 0 | 6 | 1 | -5 | 5
SMILES | GSTO1 inh | PAD4 inh | Rin1 Abl inh | UBC13 inh | Apaf-1 inh | SUMO HTRF inh | PAD4 FP conf
COc1cc(/C=C/C(=O)O)cc(S(=O)(=O)Nc2cc(S(=O)(=O)N3CCCCC3)ccc2Cl)c1OC | . | . | 0 | . | . | . | .
O=[N+]([O-])c1cc(Br)c(Nc2ccccc2)c([N+](=O)[O-])c1 | 13 | 18* | 1 | -4 | 15 | 28 | 20*
COc1cc2nc(N3CCN(c4cc(C)ccc4C)CC3)nc(N)c2cc1OC | 3 | 7 | 3 | 43 | 29 | -22 | .
Cc1ccccc1NS(=O)(=O)c1ccc(C(=O)NN2CCCCC2)cc1 | -2 | 2 | 2 | 0 | 5 | 9 | .
O=C1C2C3C=CC(O3)C2C(=O)N1N=Cc1ccc2c(c1)OCO2 (configuration not stated) | . | . | 3 | . | . | . | .
COc1ccc(/C=N/Nc2nncn2N)cc1Br | 29 | 53* | -1 | -40 | 27 | 12 | 3
CC1(C(=O)Nc2cccc(OC(F)(F)F)c2)Cc2c(-c3ccc4c(c3)OCO4)ccnc2O1 (configuration not stated) | . | . | 1 | . | . | . | .
COc1cccc(/C=C/C(=C2/C(=O)N(c3ccccc3)N=C2C)c2ccc(Br)cc2)c1OC | 5 | 3 | 0 | -31 | 16 | -11 | .
CCN(CC)c1ccc2nc3c4ccccc4c(=O)cc-3oc2c1 | . | . | . | -20 | 32 | -17 | .
Cc1nnc(N/N=C/c2ccccc2C(F)(F)F)n1N | 3 | 18* | 0 | -7 | -12 | 17 | 0
Cc1ccc(NC(=O)C2(C)CCN2C(=O)CCC2CCCC2)cc1C (configuration not stated) | . | . | 0 | . | . | . | .
COC(=O)N/N=C1/C/C(=N\NC(=O)OC)c2ccccc21 | 17 | 21* | -4 | 2 | 18 | 17 | 2
COc1ccc(S(=O)(=O)Oc2ccc3ccccc3c2)cc1 | 3 | -2 | 2 | -5 | 7 | -21 | .
O=C(COC(=O)COc1ccccc1)Nc1ccc(Br)cc1Br | . | 2 | 3 | 2 | 0 | . | .
Cc1nnc(N/N=C/c2cccc(C(F)(F)F)c2)n1N | 17 | 35* | 2 | -6 | -1 | 14 | -1
O=C(O)c1cccc(Oc2ccc(C(=O)O)c([N+](=O)[O-])c2)c1 | . | . | 4 | . | . | . | .
O=C(Cn1ncc(Cl)c(Cl)c1=O)c1ccc(Cl)cc1 | 18 | 5 | 2 | . | . | -12 | .
Cc1nn(-c2ccccc2)c2c1C(c1cccs1)C(C#N)=C(N)O2 (configuration not stated) | 16 | 6 | 1 | -28 | -10 | 12 | .
Cc1nn(-c2cccc(Cl)c2)c2c1C(c1cccnc1)C(C#N)=C(N)O2 (configuration not stated) | 7 | 62* | 1 | -16 | 32 | 12 | -8
Cc1cc2c(c(=O)o1)C(c1ccc([N+](=O)[O-])o1)C(C#N)=C(N)O2 (configuration not stated) | 23 | 27* | 7 | -2 | -23 | 34 | 2

Assay outcomes from PubChem.
